Test results as given in ChEMBL document CHEMBL4513216, “Probing the Open Global Health Chemical Diversity Library for Multistage-Active Starting Points for Next-Generation Antimalarials” (ACS Infect Dis, 2020).

Test: Toxicity liver stage against HepG2, at 10uM
Format: cell-based
Parameters: test concentration 10 uM, cell line HepG2-A16-CD81EGFP
Conditions: human, HepG2-A16-CD81EGFP cells; read-out: INHIBITION
How it was run: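 Uninfected HepG2-A16-CD81EGFP cells, 3 × 10^3 per well, 1536-well, plated on prespotted compound at 10 μM final, parasite-free screening media added to match infected plates; puromycin 10 μM positive, DMSO 0.5% negative; run in parallel with 48 h PbLuc assay at 37 °C, 5% CO2; viability by CellTiter-Glo luminescence, normalized to controls.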

Structure (SMILES)	cytotoxicity at 10 µM
COCC1c2c(cnn2C)CCN1C(=O)c1cccn1C (stereo not drawn)	-94.1%
Cn1c(Cn2ccnc2)nnc1C1CCN(C(=O)c2ccccn2)CC1	-104%
CCN(CC1CCOC1)C(=O)Nc1ccc(-n2cncn2)nc1 (stereo not drawn)	-6.92%
CC(C)c1cc(C(=O)N2CCCN(Cc3ccccc3)CC2)n[nH]1	-5.41%
CC(=O)NCCCc1ncnn1-c1cccc(Cl)c1	0.254%
OCc1ccc(Cl)c(NCc2cccnc2)c1	3.12%
COCCN1C(=O)[C@@H]2CC[C@H]1CN(C(=O)Cc1c(F)cccc1Cl)C2	-1.02%
CCc1nc(C2CCCN2CC(=O)Nc2nnc(C)s2)no1 (stereo not drawn)	-1.73%
CN(CCCO)Cc1cc(Cl)ccc1OCC(O)CN1CCCCCC1 (stereo not drawn)	2.71%
N#Cc1ccccc1N1CCCN(CC(=O)Nc2ccc(Cl)cn2)CC1	-0.539%
CN(C(=O)NCCN1CCOCC1)C1CCN(c2ccccc2)C1=O (stereo not drawn)	-11.6%
CCCS(=O)(=O)NC1CCN(c2cccc(F)c2C#N)CC1	-5.6%
Cc1csc(CNc2cnc3c(c2)c(C)nn3C)n1	0.739%
O=C(NC1CC1)[C@@H]1CCO[C@@H]2CCN(Cc3ccsc3)C[C@H]21	4.4%
CCCC1CCCN(C(=O)CNC(=O)c2ccoc2C)CC1 (stereo not drawn)	4%
O=C(CN1CCc2ccccc2C1)NCc1cc2n(n1)CCCNC2	2.22%
Cc1cccc(CN2CCC3(CCCN(CC(=O)N(C)C)C3)C2)n1 (stereo not drawn)	-101%
Cc1nc(C)n(CC2CCCN(CCOc3ccccc3C#N)C2)n1 (stereo not drawn)	4.61%
CN1CCCC2(CCN(C(=O)CCn3cncn3)C2)C1=O (stereo not drawn)	-11%
CCOCc1nc2c(c(NCCNC(C)=O)n1)CCN(C(C)=O)CC2	9.93%
O=C([C@H]1CCCO1)N1CC[C@H](O)[C@@H]1Cc1cccnc1	-105%

Structure (SMILES)	cytotoxicity at 10 µM
Cc1cc(C(=O)N[C@H]2CN(CCO)C[C@@H]2C2CC2)sc1C	1.18%
CC(C)n1ncc2c1NC(=O)CSC2C(F)(F)F (stereo not drawn)	-11.1%
O=S1(=O)CCCN1Cc1coc(-c2ccc(C(F)(F)F)cc2)n1	-2.04%
Cn1cc(CN2CCCC23CCN(C(=O)c2ccsc2)CC3)cn1	0.993%
Cc1ccc(C(=O)N2CCCC(c3cc(C(F)(F)F)[nH]n3)C2)o1 (stereo not drawn)	5.77%
O=c1c2ccccc2nc2n1CCC2O (stereo not drawn)	7.68%
FC(F)(F)c1nc(C2CCNCC2)no1	5.88%
COc1ccc(CNC(=O)CCn2cc(C)cn2)cc1C	-4.27%
Cc1cc(C(=O)N2CCc3nnc(N)cc3C2)c(C)n1-c1ccccc1	0.591%
COc1cc2nc3n(c(=O)c2cc1OC)CCN(C(C)=O)CC3	-2.65%
CN(C)Cc1nnc(C2CCN(C(=O)CCc3cccs3)CC2)n1C	-15.9%
COc1ccc(-n2nc(C3CC3)nc2CCn2cnnn2)cc1	-2.88%
CCCNC(=O)Cn1cc(OC)c(=O)cc1CSc1nc(C)cc(C)n1	4.46%
CC(C)Cc1cc(C(=O)N2CCC(Cc3cnn(C)c3)C2)cc(O)n1 (stereo not drawn)	-2.1%
COCCCN(Cc1ccccn1)Cc1ccnn1C1CCCCO1 (stereo not drawn)	-2.66%
CN(C(=O)Cn1nc(-c2ccccc2F)ccc1=O)C1CCS(=O)(=O)C1 (stereo not drawn)	2.21%
CC(C)NC(=O)c1ccn(COc2c(Cl)cccc2Cl)n1	7.44%
CC(NCc1ccccc1Br)c1ccc2[nH]c(=O)[nH]c2c1 (stereo not drawn)	-6.12%
Cc1cc(CN(C)C(=O)NC(C)Cc2ccc(O)cc2)no1 (stereo not drawn)	4.93%
CC1(c2ncc(CN3CCN(c4ccccn4)CC3)cn2)CCCCO1 (stereo not drawn)	2.68%
N#CCCN(Cc1ccco1)C(=O)CCCc1ccccc1	73.1%

Structure (SMILES)	cytotoxicity at 10 µM
CCC(C)C(=O)N(Cc1ccccn1)C1CC1 (stereo not drawn)	-44.5%
N#Cc1cc2cc(Cl)cnc2nc1O	4.29%
COc1ccccc1N1CCCC(Nc2ncccn2)C1=O (stereo not drawn)	4.96%
CCc1n[nH]c(C2CN(CC(=O)NCCc3ccsc3)CCO2)n1 (stereo not drawn)	-11%
CCCc1nnc2sc(-c3cc(C(C)C)n[nH]3)nn12	17.7%
Cc1ccc(CNC(=O)CNCC2CCN(CCO)CC2)s1	6.89%
O=C(CN1CCCC(Cn2cncn2)C1)NCc1ccco1 (stereo not drawn)	-0.587%
O=C(NCCN1CCOCC1)NCc1cccnc1-n1cccn1	-2.22%
Cn1cc(C[C@H]2[C@H](N3CCOCC3)CCN2C(=O)c2ccc[nH]2)cn1	-75%
CCN1C[C@H]2CCN(c3ncccn3)CC[C@H]2S1(=O)=O	-7.08%
Cc1nc(CO[C@H]2CN(C(=O)c3cccnc3)[C@@H]3COC[C@H]23)cs1	-110%
CC(C)NC(=O)CCNC(=O)Nc1ccc(-n2cncn2)c(F)c1	0.485%
COc1cccc(COC(C)C(=O)NC2CCN(CC(N)=O)CC2)c1 (stereo not drawn)	0.234%
Cc1ccc(NCCCNC(=O)NCC2CCS(=O)(=O)C2)nc1 (stereo not drawn)	17.2%
O=C(c1ccsc1)N1CCC2(CCN(Cc3ccccn3)C2=O)C1 (stereo not drawn)	-147%
O=C(Cc1ccc2c(c1)OCCO2)NCCc1nnc2n1CCC2	-9.78%
Cc1nc(N2CCOCC2)nc2c1CCN(Cc1cccnc1)CC2	-0.368%
CS(=O)(=O)N1CCOCC2(CCN(Cc3ccoc3)CC2)C1	2.64%
Cn1ccc(C(=O)NCc2cccc(NC(=O)C3CCC3)c2)cc1=O	-10%
CC(C(=O)Nc1nccs1)N1CCc2nn(C)c(=O)cc2C1 (stereo not drawn)	9.17%
CCN(CC)Cc1nc2c(o1)CN(C(=O)c1ccc3[nH]ccc3c1)C2	7.07%

Structure (SMILES)	cytotoxicity at 10 µM
CS(=O)(=O)c1nccn1Cc1ccncc1	14.5%
CCn1c(CN(C)C)nnc1C1CCN(Cc2ccccn2)CC1	12.5%
CCn1cnnc1C1CCN(C(=O)c2ccc(Cl)s2)CC1	-12.2%
Cc1ccsc1CN(c1nc(CCN)nc2ccccc12)C1CC1	11.7%
COCCN1C[C@@H]2[C@@H](OC)CCN(Cc3cccc(C)n3)[C@@H]2C1	-9.41%
Fc1cccc(CNc2cncc(-n3cccn3)n2)c1	0.959%
CN(Cc1ccsc1)C(=O)CN1CCOC(Cn2cccn2)C1 (stereo not drawn)	-14.7%
CC(C(=O)N1CCCN(Cc2cnn(C)c2)CC1)n1ccnc1 (stereo not drawn)	-13.8%
C[C@]1(O)CN(Cc2ncc[nH]2)CC[C@@H]1Oc1cccc(F)c1	-6.8%
CCN1CCC2(CC1)CC(NC(=O)N(C)C)c1cc(C)ccc12 (stereo not drawn)	-13.1%
CC(C)n1cc2cc(NC(=O)CCS(C)(=O)=O)ccc2n1	-141%
CC(=O)N1CCN(CCNS(=O)(=O)c2cc(F)cc(F)c2)CC1	7.24%
O=C(NCC(F)(F)F)C1CN(C(=O)c2cnccn2)C1	2.24%
Cc1nonc1OCCNC(=O)COc1ccc(Cl)cc1Cl	3.95%
O=C(Cc1ccon1)N1CCN(c2ccc(F)cc2Cl)CC1	1.02%
COc1ccc(CC(=O)Nc2c(C)nc(N3CCCC3)nc2C)cc1	2.05%
COc1ccc(CN2CC[C@@H](O)[C@@H]2Cc2ccccc2)cc1	4.49%
COCCC(=O)N1C[C@@H](c2ccccc2F)[C@@]2(CCCC(=O)N2)C1	0.55%
O=C(c1ccn(-c2cccc(F)c2)n1)N1CCN(CCO)CC1	-4.67%
CNC(=O)C1Cn2ccnc2C2(CCN(C(=O)NC3CCCC3)CC2)O1 (stereo not drawn)	-104%
